A short description of this data set: Toxicity liver stage against HepG2, at 10uM. The note with it: human, HepG2-A16-CD81EGFP cells; read-out: INHIBITION
It counts as cell-based. More on the design: test concentration 10 uM, cell line HepG2-A16-CD81EGFP. Summed up:
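Uninfected HepG2-A16-CD81EGFP cells, 3 × 10^3 per well, 1536-well, plated on prespotted compound at 10 μM final, parasite-free screening media added to match infected plates; puromycin 10 μM positive, DMSO 0.5% negative; run in parallel with 48 h PbLuc assay at 37 °C, 5% CO2; viability by CellTiter-Glo luminescence, normalized to controls.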

Molecules are shown by their SMILES.

Turning to `COc1ccc(C(=O)N2CCCC3(CCCC(=O)N3C)C2)cc1` (configuration not stated), the cytotoxicity at 10 µM is -10.1%.
The same measure for `CCn1nc(C)c2ncnc(NCCn3cccn3)c21`: 7.73%.
The same measure for `COc1c(CNC(c2ccccc2)c2ccc(F)cc2)c(C)nn1C` (configuration not stated): -5.16%.
Take `O=c1c2cnc(N3CCCCC3)nc2ccn1-c1ccccc1F`: the cytotoxicity at 10 µM stood at 2.77%.
Next, `CC(C(=O)N1CCn2cncc2C1)N1CCCC1` (configuration not stated): 6.38%; `CCn1ncnc1C(C)NC(=O)C1CCN(Cc2ccco2)CC1` (configuration not stated): -133%.
Next, `CCN1CCC(NC(=O)CN2CCCCC2Cn2cccn2)CC1` (configuration not stated): -2.71%.
Next, `c1cnc(N2CCCC(c3csc(Nc4cnccn4)n3)C2)nc1` (configuration not stated): 8.33%; `Cc1nc(C)c(C(=O)N2CCCC2(C)C(=O)NC2CCCC2)s1` (configuration not stated): -1.13%.
In the case of `CC(=O)N1CCCC2(CCN(c3nncs3)C2)C1` (configuration not stated), the cytotoxicity at 10 µM was -103%.
Next, `CC(Oc1cccc(F)c1)C(=O)N(CC(N)=O)C1CCCC1` (configuration not stated): -1.21%; `Cc1cnn(CC2CN(CC(=O)NCCc3cccs3)CCO2)c1` (configuration not stated): 1.88%.
Next, `COCCC(=O)N1CCCC(CCC(=O)NCc2ccccc2F)C1` (configuration not stated): 11%; `O=C(NCCN1CCOCC1)Nc1cc(F)ccc1-n1cccn1`: -14.9%; `O=C1C(Nc2nccn3cnnc23)CCCN1c1ccccc1Cl` (configuration not stated): 9.05%.
`c1cc(CN2C[C@@H]3OCCN(CC4CCCO4)[C@@H]3C2)co1` (some centres not stated): the cytotoxicity at 10 µM turned out to be 4.8%.
In the case of `Cc1ccc(C)c(CN(CC(N)=O)C(C)C)c1`, the cytotoxicity at 10 µM was 0.477%.
Next, `Cc1ccc2nc(C3CCN(CC(C)C)CC3)nc(O)c2c1`: 7.69%; `CS(=O)(=O)N1C[C@H](NC(=O)c2ccno2)[C@@H]2OCCC[C@@H]21`: -112%.
The same measure for `CN(Cc1cnn(C)c1)C(=O)NCc1ccc2c(c1)OCCO2`: -8.01%.
As for `COc1ccc(F)cc1CSCC(=O)N(C)C1CC1`, the cytotoxicity at 10 µM was 0.611%.
Next, `CN1CCCC1CNC(=O)CCOc1ccc(Cl)cc1` (configuration not stated): -4.31%; `CSCCCN1C[C@H](NC(=O)c2ccc(CO)cc2)[C@@H](C2CC2)C1`: -11.1%; `c1ccc2c(Cc3nnc([C@H]4CCN(C5CCOCC5)C4)o3)c[nH]c2c1`: 2.9%.
With `Cc1cnc(N2CCN(C)CC2)nc1-c1ccnn1C`, the cytotoxicity at 10 µM came out at 6.3%.
Next, `Cn1cc(C2SCC(=O)Nc3c2c(=O)[nH]n3C2CCOCC2)cn1` (configuration not stated): -0.348%.
The same measure for `CN(C)C[C@H]1OC[C@@H]2CN(C(=O)NCc3cccnc3)CC[C@@H]21`: 3.86%; for `Cc1nc(CN2CCCCC2CCc2ccc(O)cc2)co1` (configuration not stated): 2.72%.
Next, `CN(C)CCN(C)C(=O)NC1CCC(Oc2ccccc2C#N)CC1` (configuration not stated): -21.8%.
`O=C1CC(C(=O)N2CCc3sccc3C2)CN1Cc1cccnc1` (configuration not stated): the cytotoxicity at 10 µM was -1.18%.
Next, `COc1ccc(Br)c(C(=O)NC(CC(=O)O)c2cccs2)c1` (configuration not stated): -3.48%; `COc1ncccc1NC(=O)C1CC(=O)N(Cc2ccccn2)C1` (configuration not stated): -1.2%.
The same measure for `COC(=O)c1sccc1CN1CCN(C(=O)c2ccc(C)o2)CC1`: 2.37%; for `O=c1[nH]nc(CNc2ncc(Cl)cn2)[nH]1`: -5.98%; for `O=C(NCCOC1CCCCC1)c1ccc(-c2ccco2)[nH]c1=O`: -8.08%.
Turning to `O=C1NCCCCC1NC(=O)N1CCc2ccccc21` (configuration not stated), the cytotoxicity at 10 µM is -0.734%.
The same measure for `CCn1c(CN2CCCC2)nnc1C1CCN(Cc2ccccn2)CC1`: 3.11%; for `CN(C)CCN1CCOCC2(C1)CN(Cc1nccs1)CCO2` (configuration not stated): 6%; for `COc1ccc(S(=O)(=O)N2CCc3ccc(Cl)cc32)cc1C(=O)O`: -11.6%.
Next, `CNS(=O)(=O)c1ccc(C(=O)NC2CCOc3ccccc32)o1` (configuration not stated): -9.26%; `CN(C)CCN1C(=O)CCC12CCCN(C(=O)C1CC=CC1)CC2` (configuration not stated): 3.7%; `N#Cc1ccccc1CN1CCCC(c2nccn2CC2CCC2)C1` (configuration not stated): -5.06%.
Next, `CN(Cc1ccc(F)c(F)c1)Cc1cc2c(cc1Br)OCCO2`: -140%.
Turning to `Cc1ncsc1C(=O)OCC1CCN(c2ccccc2)C1` (configuration not stated), the cytotoxicity at 10 µM was 27.5%.
With `Cc1nc2cc(OCc3nc(C(=O)NC(CO)CO)co3)ccc2s1`, the cytotoxicity at 10 µM came out at 4.01%.
Next, `Cc1cc(CNC(=O)C2CCN(CC(N)=O)CC2)cc(C)n1`: -3.06%.
For the molecule `CN(C)c1ccc(CC(=O)N[C@@H]2CCNC[C@H]2O)cc1`, the cytotoxicity at 10 µM was -7.82%.
The same measure for `O=C1CCC2(CCCO2)CCN1Cc1noc(C2CCCC2)n1` (configuration not stated): 4.24%.
The same measure for `CN(Cc1ccco1)Cc1cnc2n1CCN(c1ncccn1)CC2`: -0.603%; for `CCOC(=O)c1coc(N2CCC(N3CCC(O)CC3)CC2)n1`: 6.41%.
Consider `COCCN1CCN(C(=O)c2ccc(C)cc2OC)[C@H]2CS(=O)(=O)C[C@H]21`, for which the cytotoxicity at 10 µM is -3.81%.
Next, `Cc1cc(-c2ccc(C(=O)O)cc2)nc(C2CCN(C(C)C)CC2)n1`: -26.3%; `Cc1ccc(OCC(=O)Nc2cnccc2SCCCO)cc1C`: -2.35%.
On to `Cc1noc(CNc2ccccc2CC(=O)N(C)C)n1`, for which the cytotoxicity at 10 µM worked out at 2.69%.
The same measure for `CN(Cc1csc(-c2ccccc2)n1)Cc1ncccc1C(=O)O`: 6.03%; for `CC(C)N1CCC(Cc2cnc(-c3cccc(C(=O)O)c3)cn2)C1` (configuration not stated): -2.27%; for `Cc1n[nH]c(C)c1C1COCCN1C(=O)c1ccc2c(c1)CCO2` (configuration not stated): -4.01%.
Take `CCN(Cc1ccc2c(c1)OCO2)C(=O)NC(C)Cn1cccn1` (configuration not stated): the cytotoxicity at 10 µM was -2.5%.
Next, `Cc1cccc(NC(=O)N2CCN(Cc3nnc(C(C)C)o3)CC2)c1`: -1.02%; `CCc1nc(C2CCCN2CCS(=O)(=O)c2ccccc2)no1` (configuration not stated): -8.1%; `NCCCC(=O)NCC1(O)CCCN(c2ccnc3cccnc23)C1` (configuration not stated): 3.71%.
The same measure for `Fc1cccc(-n2nc(C3CC3)nc2CCn2cnnn2)c1`: -0.174%.
The same measure for `O=C(NC1CCCN(c2ccc(OC(F)F)cc2)C1)c1ccon1` (configuration not stated): -7%; for `CNC(=O)[C@@H]1C[C@@H](N)CN1c1nnc(-c2ccccc2)s1`: -36%.
As for `COC(=O)c1ccc(NCc2csc(C)n2)cc1Cl`, the cytotoxicity at 10 µM was -5.08%.
The same measure for `O=C(NCC1CC1)[C@H]1CN(Cc2nccs2)C[C@H]2OCC[C@@H]12`: -109%; for `Cc1cc(C)nc(C2CCCN2C(=O)c2cnco2)n1` (configuration not stated): -1.45%.
`CCCN1C(=O)c2ccccc2C1OC` (configuration not stated): the cytotoxicity at 10 µM is -10.1%.
The same measure for `O=C(NCC1CC[C@@]2(CNCCOC2)O1)c1cccnc1` (some centres not stated): 2.32%; for `O=C(c1cccs1)N1CCC[C@]2(C[C@@H](OCc3ccncc3)CO2)C1`: 7.92%.
The same measure for `O=C(c1ccncc1)N1CCCn2nnc(COCCO)c2C1`: 10.5%.
On to `CC(C)(C)OC(=O)N1CCC(NCc2cnn(C(C)(C)C)c2)CC1`, for which the cytotoxicity at 10 µM is 4.85%.

(Values after ChEMBL document CHEMBL4513216, “Probing the Open Global Health Chemical Diversity Library for Multistage-Active Starting Points for Next-Generation Antimalarials” (ACS Infect Dis, 2020).)
